According to ChEMBL document CHEMBL1128699, “Inhibition of the EGF-stimulated cellular proliferation of ER 22 cells by hydroxybiphenyl derivatives” (J Med Chem, 1995):
pIC50: −log10 of the molar value. Values belong to the molecule of their own block, whether it stands above or below them.

Tests used:
[1] = target: T1, Epidermal growth factor receptor (Homo sapiens, UniProt P00533); experiment: In vitro inhibition of intrinsic tyrosine protein kinase activity of the Epidermal growth factor receptor using […]
T1 sequence (P00533 whole entry): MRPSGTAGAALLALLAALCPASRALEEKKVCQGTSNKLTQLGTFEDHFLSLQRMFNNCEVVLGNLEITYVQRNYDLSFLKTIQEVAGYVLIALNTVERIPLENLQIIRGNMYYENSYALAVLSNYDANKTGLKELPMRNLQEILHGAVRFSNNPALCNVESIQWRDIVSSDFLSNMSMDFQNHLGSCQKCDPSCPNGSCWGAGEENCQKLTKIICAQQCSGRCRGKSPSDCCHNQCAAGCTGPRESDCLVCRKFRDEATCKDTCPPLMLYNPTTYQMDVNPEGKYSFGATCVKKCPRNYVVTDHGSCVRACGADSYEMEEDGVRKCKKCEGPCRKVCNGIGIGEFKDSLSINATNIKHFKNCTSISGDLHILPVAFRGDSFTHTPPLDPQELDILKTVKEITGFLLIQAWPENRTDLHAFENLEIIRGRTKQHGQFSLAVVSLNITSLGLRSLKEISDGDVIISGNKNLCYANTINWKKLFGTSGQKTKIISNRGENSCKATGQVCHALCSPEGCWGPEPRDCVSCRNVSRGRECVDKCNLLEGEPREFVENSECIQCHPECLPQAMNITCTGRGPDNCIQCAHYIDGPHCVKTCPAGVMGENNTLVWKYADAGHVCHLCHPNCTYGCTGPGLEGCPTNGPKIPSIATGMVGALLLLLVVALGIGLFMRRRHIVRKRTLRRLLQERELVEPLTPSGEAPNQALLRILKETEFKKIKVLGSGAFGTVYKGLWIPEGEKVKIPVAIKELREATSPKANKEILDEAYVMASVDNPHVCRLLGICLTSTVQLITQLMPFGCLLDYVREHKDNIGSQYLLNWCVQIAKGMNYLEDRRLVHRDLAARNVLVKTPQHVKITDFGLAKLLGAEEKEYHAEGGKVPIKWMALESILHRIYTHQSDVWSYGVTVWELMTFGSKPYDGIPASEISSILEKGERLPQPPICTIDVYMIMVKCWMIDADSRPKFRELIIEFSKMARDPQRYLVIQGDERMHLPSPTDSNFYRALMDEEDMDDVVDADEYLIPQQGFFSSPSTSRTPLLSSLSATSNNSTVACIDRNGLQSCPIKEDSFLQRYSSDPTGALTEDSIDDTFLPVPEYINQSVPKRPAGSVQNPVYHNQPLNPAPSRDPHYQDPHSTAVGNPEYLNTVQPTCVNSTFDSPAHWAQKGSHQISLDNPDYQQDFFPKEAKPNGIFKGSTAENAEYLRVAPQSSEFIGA
How it was run: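 Enzyme source was ER 22 membranes purified on 32% sucrose. Reaction buffer: 20 mM Hepes pH 7.4, 1 mM MnCl2, 0.1 mg/mL BSA, 100 ng/mL EGF. Receptor was preincubated with EGF for 10 min at room temperature, then inhibitor was added. It was stopped with TCA; supernatant was spotted on phosphocellulose paper, washed in phosphoric acid and counted by scintillation.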

[2] = target: T1, Epidermal growth factor receptor; conditions: 10 uM
[3] = target: T1, Epidermal growth factor receptor; conditions: 10 uM; remark: listed apart in the source
[4] = target: T1, Epidermal growth factor receptor; conditions: 5 uM
[5] = target: T1, Epidermal growth factor receptor; conditions: 5 uM; remark: listed apart in the source
[6] = target: T1, Epidermal growth factor receptor; conditions: 10 uM; remark: listed apart in the source
[7] = target: T1, Epidermal growth factor receptor; experiment: Inhibition of Epidermal growth factor receptor activity against […] at 10 uM
[8] = target: T1, Epidermal growth factor receptor; conditions: 10 uM; remark: listed apart in the source
[9] = target: T1, Epidermal growth factor receptor; conditions: 1.25 uM

SMILES: CC(C)(C)c1cc(O)cc(-c2ccc(C(=O)O)cc2)c1
pIC50 [1]: < 4.30

SMILES: O=C(O)c1ccc(-c2cc(O)cc(-c3ccccc3)c2)cc1
inhibition [2]: 9%

SMILES: O=C(NCc1ccccc1)c1ccc(-c2cccc(-c3ccccc3)c2O)cc1
pIC50 [1]: < 5.30

SMILES: O=C(NCc1ccccc1)c1ccc(-c2ccc(-c3ccccc3)cc2O)cc1
pIC50 [1]: < 6.00

SMILES: COC(=O)c1ccc(-c2cc(O)cc(C(C)(C)C)c2)cc1
pIC50 [1]: < 5.00

SMILES: COC(=O)c1ccc(-c2ccc(C(C)(C)C)cc2O)cc1
inhibition [2]: 6%

SMILES: COC(=O)c1ccc(-c2cccc(-c3ccccc3)c2O)cc1
pIC50 [1]: < 4.70

SMILES: O=C(NCc1ccccc1)c1ccc(-c2cc(O)cc(-c3ccccc3)c2)cc1
inhibition [2]: 5%

SMILES: CC(C)(C)c1ccc(-c2ccc(C(=O)NCc3ccccc3)cc2)c(O)c1
inhibition [6]: 57%
pIC50 [1]: < 5.30

SMILES: CC(C)(C)c1cc(O)cc(-c2ccc(CO)cc2)c1
pIC50 [1]: < 5.00
inhibition [8]: 21%

SMILES: CC(COC(=O)c1ccc(-c2cc(O)cc(C(C)(C)C)c2)cc1)CC(C)(C)C (stereo not drawn)
inhibition [2]: 10%

SMILES: CC(C)(C)c1cc(O)cc(-c2ccc(C(=O)NCc3ccccc3)cc2)c1
pIC50 [1]: < 5.30

SMILES: CC(C)(C)c1ccc(-c2ccc(C(=O)O)cc2)c(O)c1
pIC50 [1]: < 5.00

Continued, values first:

inhibition [3]: 11%
SMILES: CC(COC(=O)c1ccc(-c2cccc(-c3ccccc3)c2O)cc1)CC(C)(C)C (stereo not drawn)

inhibition [4]: 27%
inhibition [3]: 3%
SMILES: CC(COC(=O)c1ccc(-c2ccc(-c3ccccc3)cc2O)cc1)CC(C)(C)C (stereo not drawn)

inhibition [5]: 47%
pIC50 [1]: < 5.30
SMILES: COCOc1cc(C(C)(C)C)ccc1-c1ccc(C(=O)NCc2ccccc2)cc1

inhibition [2]: 15%
SMILES: CC(COC(=O)c1ccc(-c2cc(O)cc(-c3ccccc3)c2)cc1)CC(C)(C)C (stereo not drawn)

inhibition [3]: 16%
SMILES: COCOc1c(-c2ccccc2)cccc1-c1ccc(C(=O)OCC(C)CC(C)(C)C)cc1 (stereo not drawn)

inhibition [3]: 2%
SMILES: COCOc1cc(-c2ccccc2)ccc1-c1ccc(C(=O)OC)cc1

inhibition [3]: 8%
SMILES: COCOc1cc(-c2ccccc2)ccc1-c1ccc(C(=O)O)cc1

pIC50 [7]: < 5.00
SMILES: COCOc1cc(C(C)(C)C)ccc1-c1ccc(C(=O)OC)cc1

inhibition [4]: 25%
inhibition [2]: 3%
SMILES: CC(COC(=O)c1ccc(-c2ccc(C(C)(C)C)cc2O)cc1)CC(C)(C)C (stereo not drawn)

inhibition [9]: 41%
pIC50 [1]: 4.85
SMILES: COC(=O)c1ccc(-c2ccc(-c3ccccc3)cc2O)cc1

inhibition [4]: 10%
pIC50 [1]: < 4.70
SMILES: COCOc1cc(-c2ccccc2)ccc1-c1ccc(C(=O)OCC(C)CC(C)(C)C)cc1 (stereo not drawn)

pIC50 [1]: < 6.00
SMILES: COCOc1cc(-c2ccccc2)ccc1-c1ccc(C(=O)NCc2ccccc2)cc1

pIC50 [1]: < 4.30
SMILES: COCOc1cc(C(C)(C)C)ccc1-c1ccc(C(=O)OCC(C)CC(C)(C)C)cc1 (stereo not drawn)
